Assay results: PMC3025495 (The lancet oncology, 2010)
Read-outs that look alike come from different tables or passages of the source.

How the values were obtained:
BH3-only proteins = details: no reference printed with the sentence; cited from earlier work
[1] = system: human hematopoietic progenitors: common myeloid precursors; test: Methylcellulose-based in vitro colony forming assay, common myeloid precursors; assay type: cell-based; details: read-out: IC50, growth inhibition of common myeloid precursors
[2] = system: human hematopoietic progenitors: erythroid precursors; test: Methylcellulose-based in vitro colony forming assay, erythroid precursors; assay type: cell-based; details: read-out: IC50, growth inhibition of erythroid precursors
CD3+ cells (T-cells) = test: Pharmacodynamic effect on circulating CD3+ cells; assay type: in vivo, human; details: after 14 days of drug exposure (day 14 of cycle 1), at least 200 mg
Outline: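 Patients with relapsed or refractory lymphoid malignancies took the test compound orally each day. Two schedules were used: days 1–14 of a 21-day cycle, or continuous dosing after a 150 mg lead-in lasting 7–14 days. Circulating CD3+ counts were compared with baseline. The P-value for the change from baseline came from a Sign-test because the data were skewed.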

hematological cell lines = details: in 11 of 23 hematological cell lines, ref [10]; cited from earlier work
clinical = details: human, in vivo
[3] = system: BCL-XL and BCL-2 over expressing prolymphocytic murine cell lines; details: coimmunoprecipitation; ref [11], [27]; cited from earlier work
[4] = system: relapsed/refractory lymphoid malignancies; test: Tumor response and survival; assay type: in vivo, human
[5] = system: xenograft model of mantle cell lymphoma; details: ref [11]; cited from earlier work
[6] = system: murine xenograft model of acute lymphocytic leukemia; details: ref [11]; cited from earlier work
[7] = Pharmacokinetic profile in patients
[8] = system: BCL-2 dependent human small cell lung cancer (SCLC) cell line; details: within 2 hours of treatment; ref [11], [27]; cited from earlier work
[9] = system: patients with relapsed or refractory lymphoid malignancies; test: Phase 1 dose-escalation study: toxicity and DLT
[10] = human, in vivo
animal models = test: Projected effective exposure from animal models; assay type: in vivo; details: based on animal models
[11] = system: patients with relapsed or refractory lymphoid malignancies; details: in vivo
circulating platelets = test: Pharmacodynamic effect on circulating platelets; assay type: in vivo, human; details: platelet nadir versus navitoclax AUC, n=35 patients
patients = details: cited from earlier work; for clinical activity: clinical testing, [24]; for clinical activity / on-target pharmacodynamic effects on platelets: ref [23]; for dose-limiting toxicities: gossypol ref [23], obatoclax ref [24]; for on-target pharmacodynamic effects on platelets: review of toxicities, [25]–[28]
[12] = Grade 1/2, Continuous (21/21) Schedule MTD 325 mg (N=5)
[13] = Grade 1/2, Intermittent (14/21) Schedule All Patients (N=38)
[14] = Grade 3/4, Continuous (21/21) Schedule All Patients (N=17)
[15] = Grade 3/4, Continuous (21/21) Schedule MTD 325 mg (N=5)
[16] = Grade 3/4, Intermittent (14/21) Schedule All Patients (N=38)
[17] = Grade 3/4, Intermittent (14/21) Schedule MTD 315 mg (N=9)

Structure (SMILES): CN(C)CC[C@H](CSc1ccccc1)Nc1ccc(S(=O)(=O)NC(=O)c2ccc(N3CCN(Cc4ccccc4-c4ccc(Cl)cc4)CC3)cc2)cc1[N+](=O)[O-] [ABT-737]
- binding affinity relative to previously reported compounds (BH3-only proteins): two to three orders of magnitude greater
- IC50 [1]: 900 nM
- IC50 [2]: 1000 nM

Structure (SMILES): CC1(C)CCC(c2ccc(Cl)cc2)=C(CN2CCN(c3ccc(C(=O)NS(=O)(=O)c4ccc(N[C@H](CCN5CCOCC5)CSc5ccccc5)c(S(=O)(=O)C(F)(F)F)c4)cc3)CC2)C1 [Navitoclax]
- median reduction of circulating CD3+ cells (CD3+ cells (T-cells)): 241 CD3+ cells/µl
- EC50 (hematological cell lines): < 1000 nM
- half-life (clinical): ~17 h
- BIM:BCL-2 family protein interactions [3]: dose-dependent decrease
- median PFS ([4]; 16 patients with follicular lymphoma, IQR 42-92): 88 days
- patients achieving a PR ([4]; CLL/SLL patients with measurable adenopathy): 8 of 16
- PR in NK/T-cell lymphoma ([4]; NK/T-cell lymphoma): single patient
- median overall survival ([4]; all 20 patients with CLL/SLL): has not been reached
- median PFS ([4]; all 20 patients with CLL/SLL, IQR 49-309): 246 days
- reduction in leukemia cells ([4]; all seven patients with CLL): ≥ 50%
- patients with measurable tumor reduction ([4]; follicular lymphoma): 6 of 16
- patients with some tumor reduction ([4]; patients with evaluable adenopathy, all dose levels): 21 of 46
- cycles until response, median (range) ([4]; responders across dose levels and tumor types): 3.5 (2–10) cycles
- effect on cure rate of rituximab plus chemotherapy [5]: significantly improved
- tumor response in xenograft [6]: durable and complete tumor regressions
- time to peak concentrations (Cmax) post-dose ([7]; 14/21-day schedule, overall): approximately 9 hours
- detection in urine (renal elimination) ([7]; 24-hour urine collection after dosing on C1 D–3): could not be detected
- dose dependence of exposure ([7]; between 10 mg and 440 mg): dose-proportional
- cytochrome c [8]: increase
- cytosolic BAX [8]: dose-dependent decrease
- All Infections, patients n (%) [9, 12]: 5 (100%)
- Herpes Zoster, patients n (%) [9, 12]: 1 (20%)
- All Infections, patients n (%) [9, 13]: 25 (66%)
- Herpes Zoster, patients n (%) [9, 13]: 0
- All Infections, patients n (%) ([9]; Grade 1/2, Intermittent (14/21) Schedule MTD 315 mg (N=9)): 8 (89%)
- All Infections, patients n (%) [9, 14]: 0
- Herpes Zoster, patients n (%) [9, 14]: 0
- All Infections, patients n (%) [9, 15]: 0
- Herpes Zoster, patients n (%) [9, 15]: 0
- All Infections, patients n (%) [9, 16]: 6 (16%)
- Herpes Zoster, patients n (%) [9, 16]: 1 (3%)
- All Infections, patients n (%) [9, 17]: 1 (11%)
- Herpes Zoster, patients n (%) [9, 17]: 0
- safe tolerated dose ([9]; intermittent (14/21) schedule, oral once daily): 315 mg
- patients who required at least one dose reduction ([9]; overall dose levels): 11 patients
- dose levels at which projected effective exposure was achieved [10]: at least 315 mg/day
- t½ ([10]; 315 mg): 15·1 ± 3·0 h
- increase of oral bioavailability by food ([10]; po): approximately 20%
- CL/F (apparent oral clearance) ([10]; po, 315 mg): 4·1 ± 2·1 L/h
- projected effective exposure (AUC) (animal models): 55000 to 88000 ng·h/mL
- All Infections, patients n (%) ([11]; human): 14 (82%)
- Herpes Zoster, patients n (%) ([11]; human): 1 (6%)
- dose selected for phase II study ([11]; human): 325 mg
- grade 1/2 fatigue, number of patients ([11]; human): 21 patients
- grade 3/4 neutropenia, number of patients ([11]; human): 17 patients
- grade 3/4 thrombocytopenia, number of patients ([11]; human): 29 patients
- recommended phase 2 dose ([11]; human): 325 g/day
- patients who developed respiratory infections and/or bronchitis [11]: Eight
- patients who withdrew their consent for treatment [11]: 6 patients
- severity of the platelet nadirs (circulating platelets): concentration dependent

Structure (SMILES): Cc1cc2c(C(C)C)c(O)c(O)c(C=O)c2c(O)c1-c1c(C)cc2c(C(C)C)c(O)c(O)c(C=O)c2c1O [gossypol]
- clinical activity (patients): little to no clinical activity
- dose-limiting toxicities (patients): gastrointestinal side effects
- on-target pharmacodynamic effects on platelets (patients): no on-target pharmacodynamic effects on platelets

Structure (SMILES): COC1=CC(c2cc3ccccc3[nH]2)=N/C1=C\c1[nH]c(C)cc1C [obatoclax]
- clinical activity (patients): little to no clinical activity
- dose-limiting toxicities (patients): Infusion-related somnolence and neurologic symptoms
- on-target pharmacodynamic effects on platelets (patients): no on-target pharmacodynamic effects on platelets
